Experimental data reported in ChEMBL document CHEMBL4371012, “Development of Macrocyclic Peptides Containing Epoxyketone with Oral Availability as Proteasome Inhibitors” (J Med Chem, 2018).
Calls of active or inactive are those of the source. The rule behind the calls is not given here.

How the values were obtained:
MM1.S = experiment: Antiproliferative activity against human MM1S cells after 72 hrs by MTS assay; type: functional, cell-based
RPMI-8226 = experiment: Antiproliferative activity against human RPMI8226 cells after 72 hrs by MTS assay; type: functional, cell-based; conditions: RPMI-8226, 72 h
MV4-11 = experiment: Antiproliferative activity against human MV4-11 cells after 72 hrs by MTS assay; type: functional, cell-based; conditions: MV4-11, 72 h
[1] = target: T1, Proteasome Macropain subunit MB1 (Homo sapiens, UniProt P28074); experiment: Inhibition of human 20S proteasome chymotrypsin-like activity using Suc-Leu-Leu-Val-Tyr-AMC as substrate pretreated for 15 mins followed by substrate addition by fluorescence assay
T1 sequence (P28074 whole entry): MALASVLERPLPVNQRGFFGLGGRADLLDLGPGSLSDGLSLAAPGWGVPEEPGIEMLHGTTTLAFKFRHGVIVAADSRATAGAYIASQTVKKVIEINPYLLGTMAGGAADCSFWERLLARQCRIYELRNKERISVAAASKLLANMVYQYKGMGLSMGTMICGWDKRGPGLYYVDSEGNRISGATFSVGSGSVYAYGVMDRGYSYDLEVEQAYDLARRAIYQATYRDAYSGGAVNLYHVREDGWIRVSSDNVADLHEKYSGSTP

[2] = AUC (0 to t) in ICR mouse at 5 mg/kg, iv after 1 hr by LC-MS/MS analysis; type: ADME, organism-based; parameters: time < 1 hr, dose 5 mg/kg, route intravenous; conditions: in vivo
Mus musculus = experiment: In vivo inhibition of 20S proteasome chymotrypsin-like activity in Balb/c mouse blood at 30 mg/kg, po measured at 2 to 24 hrs post dose using LLVY-AMC as substrate by fluorescence assay; type: functional, organism-based
How it was run: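 BALB/c mice dosed orally in 0.5% CMC-Na vehicle. Blood was sampled at 2 and 24 h after dosing for proteasome chymotrypsin-like activity.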

[3] = Volume of distribution at steady state in ICR mouse at 5 mg/kg, iv by LC-MS/MS analysis; type: ADME, organism-based; conditions: in vivo, read-out: Vdss
[4] = Tmax in ICR mouse at 25 mg/kg, po via gavage by LC-MS/MS analysis; type: ADME, organism-based; conditions: in vivo
[5] = Oral bioavailability in ICR mouse at 25 mg/kg via gavage by LC-MS/MS analysis; type: ADME, organism-based; conditions: in vivo
[6] = Clearance in ICR mouse at 5 mg/kg, iv by LC-MS/MS analysis; type: ADME, organism-based; conditions: in vivo
[7] = Metabolic stability in mouse liver microsomes assessed as parent compound remaining at 100 uM after 30 mins by LC-MS/MS analysis; type: ADME, Microsome; conditions: read-out: Stability
How it was run: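 After the microsomal incubation, the clear supernatant was analysed by ESI LC-MS. The read-out was the relative peak area of each parent compound.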

[8] = Cmax in ICR mouse at 25 mg/kg, po via gavage by LC-MS/MS analysis; type: ADME, organism-based; parameters: dose 25 mg/kg, route oral; conditions: in vivo
[9] = Half life in ICR mouse at 5 mg/kg, iv by LC-MS/MS analysis; type: ADME, organism-based; conditions: in vivo
[10] = AUC (0 to t) in ICR mouse at 25 mg/kg, po via gavage after 1 hr by LC-MS/MS analysis; type: ADME, organism-based; parameters: time < 1 hr, dose 25 mg/kg, route oral; conditions: in vivo
[11] = Metabolic stability in mouse liver microsomes assessed as parent compound remaining at 100 uM after 5 mins by LC-MS/MS analysis; type: ADME, Microsome; conditions: read-out: Stability

| Compound | IC50 (MM1.S) [nM] | IC50 (RPMI-8226) [nM] | IC50 (MV4-11) [nM] | IC50 [1] [nM] | further results |
| --- | --- | --- | --- | --- | --- |
| COC[C@@H]1NC(=O)c2ccccc2OCCCCOC[C@@H](C(=O)N[C@@H](Cc2ccccc2)C(=O)[C@@]2(C)CO2)NC1=O | 65 | > 100 | 49 | 36 |  |
| COC[C@@H]1NC(=O)c2ccccc2OCCOCCOCCOC[C@@H](C(=O)N[C@@H](Cc2ccccc2)C(=O)[C@@]2(C)CO2)NC1=O | 43 | 82 | 130 | 370 |  |
| COC[C@H](NC(=O)c1cnc(C)s1)C(=O)N[C@@H](COC)C(=O)N[C@@H](Cc1ccccc1)C(=O)[C@@]1(C)CO1 [OPROZOMIB] | 9 | 19 | 28 |  | AUC(0-t) at 1 h [2]: 506 ng·h/mL; inhibition (Mus musculus): Active; Vd [3]: 0.51 L/kg; Tmax [4]: 13.2 min; bioavailability [5]: 5.61%; clearance [6]: 164 mL/min/kg; remaining at 0.5 h, 100 µM [7]: 60%; Cmax [8]: 261 ng/mL; half-life [9]: 2.4 min; AUC(0-t) at 1 h [10]: 142 ng·h/mL |
| COC[C@@H]1NC(=O)c2cnn(C)c2OCCCCCCOC[C@@H](C(=O)N[C@@H](Cc2ccccc2)C(=O)[C@@]2(C)CO2)NC1=O | 6 | 20 | 4 | 32 | remaining at 0.5 h, 100 µM [7]: 63% |
| COC[C@@H]1NC(=O)c2cc(Cl)ccc2OCCCCCCOC[C@@H](C(=O)N[C@@H](Cc2ccccc2)C(=O)[C@@]2(C)CO2)NC1=O |  |  |  | 436 | remaining at 5 min, 100 µM [11]: < 5% |
| COC[C@@H]1NC(=O)c2ccccc2OCCCCCCCCCOC[C@@H](C(=O)N[C@@H](Cc2ccccc2)C(=O)[C@@]2(C)CO2)NC1=O |  |  |  | 460 |  |
| COC[C@@H]1NC(=O)[C@@H]2CCCN2C(=O)CCCCCOC[C@@H](C(=O)N[C@@H](Cc2ccccc2)C(=O)[C@@]2(C)CO2)NC1=O | 172 | 350 | 421 | 352 |  |
| COC[C@@H]1NC(=O)c2cccc(F)c2OCCCCCCOC[C@@H](C(=O)N[C@@H](Cc2ccccc2)C(=O)[C@@]2(C)CO2)NC1=O | 3 | 10 | 9 | 25 |  |
| COC[C@@H]1NC(=O)c2sc(C)nc2OCCCCCCOC[C@@H](C(=O)N[C@@H](Cc2ccccc2)C(=O)[C@@]2(C)CO2)NC1=O | 65 | > 100 | 36 | 392 |  |
| COC[C@@H]1NC(=O)c2ncccc2OCCCCCCOC[C@@H](C(=O)N[C@@H](Cc2ccccc2)C(=O)[C@@]2(C)CO2)NC1=O | 37 | > 100 |  | 248 |  |
| COC[C@@H]1NC(=O)c2cccc(OC)c2OCCCCCCOC[C@@H](C(=O)N[C@@H](Cc2ccccc2)C(=O)[C@@]2(C)CO2)NC1=O | 3 | 5 | 6 | 4 | remaining at 5 min, 100 µM [11]: < 5% |
| COC[C@@H]1NC(=O)c2ccc(Cl)cc2OCCCCCCOC[C@@H](C(=O)N[C@@H](Cc2ccccc2)C(=O)[C@@]2(C)CO2)NC1=O | 43 | > 100 | 26 | 100 |  |
| COC[C@@H]1NC(=O)c2ccccc2OCCCCCCCCOC[C@@H](C(=O)N[C@@H](Cc2ccccc2)C(=O)[C@@]2(C)CO2)NC1=O |  |  |  | 346 |  |
| COC[C@@H]1NC(=O)c2nccn2CCCCCCCOC[C@@H](C(=O)N[C@@H](Cc2ccccc2)C(=O)[C@@]2(C)CO2)NC1=O | 2 | 5 | 5 | 37 |  |
| COC[C@@H]1NC(=O)c2ccc(F)cc2OCCCCCCOC[C@@H](C(=O)N[C@@H](Cc2ccccc2)C(=O)[C@@]2(C)CO2)NC1=O | 69 | > 100 |  | 205 |  |
| COC[C@@H]1NC(=O)c2ccccc2OCCCCCCCOC[C@@H](C(=O)N[C@@H](Cc2ccccc2)C(=O)[C@@]2(C)CO2)NC1=O | 78 | > 100 | 39 | 63 |  |
| COC[C@@H]1NC(=O)c2cccnc2OCCCCCCOC[C@@H](C(=O)N[C@@H](Cc2ccccc2)C(=O)[C@@]2(C)CO2)NC1=O |  |  |  | 232 |  |
| COC[C@@H]1NC(=O)c2cccc(c2)OCCCCCCCCOC[C@@H](C(=O)N[C@@H](Cc2ccccc2)C(=O)[C@@]2(C)CO2)NC1=O | 11 | 32 |  | 51 |  |
| COC[C@@H]1NC(=O)c2ccc(C)cc2OCCCCCCOC[C@@H](C(=O)N[C@@H](Cc2ccccc2)C(=O)[C@@]2(C)CO2)NC1=O | 53 | > 100 |  | 162 |  |
| COC[C@@H]1NC(=O)c2ccccc2OCCCCCCCC[C@@H](C(=O)N[C@@H](Cc2ccccc2)C(=O)[C@@]2(C)CO2)NC1=O | 137 | 120 | 72 | 35 |  |
| COC[C@@H]1NC(=O)c2ccccc2OCCCCCCC[C@@H](C(=O)N[C@@H](Cc2ccccc2)C(=O)[C@@]2(C)CO2)NC1=O | 32 | 73 | 66 | 14 |  |
| COC[C@@H]1NC(=O)c2sccc2OCCCCCCOC[C@@H](C(=O)N[C@@H](Cc2ccccc2)C(=O)[C@@]2(C)CO2)NC1=O | 63 | 128 | 131 | 257 |  |
| COC[C@@H]1NC(=O)c2cccn2CCCCCCOC[C@@H](C(=O)N[C@@H](Cc2ccccc2)C(=O)[C@@]2(C)CO2)NC1=O | 4 | 13 | 11 | 14 | remaining at 5 min, 100 µM [11]: < 5% |
| COC[C@@H]1NC(=O)c2ccc(OC)cc2OCCCCCCOC[C@@H](C(=O)N[C@@H](Cc2ccccc2)C(=O)[C@@]2(C)CO2)NC1=O | 43 | > 100 |  | 253 |  |
| COC[C@@H]1NC(=O)c2ccccc2OCCOCCOC[C@@H](C(=O)N[C@@H](Cc2ccccc2)C(=O)[C@@]2(C)CO2)NC1=O | 12 | 55 | 33 | 116 |  |
| COC[C@@H]1NC(=O)c2ccnn2CCCCCCCOC[C@@H](C(=O)N[C@@H](Cc2ccccc2)C(=O)[C@@]2(C)CO2)NC1=O | 2 | 5 | 5 | 25 |  |
| COC[C@@H]1NC(=O)c2ccccc2OCCCCCOC[C@@H](C(=O)N[C@@H](Cc2ccccc2)C(=O)[C@@]2(C)CO2)NC1=O | 29 | 74 | 13 | 21 |  |
| COC[C@@H]1NC(=O)c2cnn(C)c2CCCCCCOC[C@@H](C(=O)N[C@@H](Cc2ccccc2)C(=O)[C@@]2(C)CO2)NC1=O | 2 | 3 | 3 | 20 | remaining at 0.5 h, 100 µM [7]: 48% |
